What all share (type): functional, cell-based
One test deals with HepG2. The test can be described thus: Cytotoxicity against human HepG2 cells after 72 hrs by crystal violet staining based microplate reader analysis. Particulars: HepG2, 72 h. The gist of the method:
(§1)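 ATCC HepG2 and MDA-MB-231 cells grown in DMEM with 10% FBS and no antibiotics. Medium was changed at 50–60% confluence (24–48 h post-plating), then cells were exposed for 72 h. Fixation used 1% glutaraldehyde in PBS for 15 min, followed by 0.02% aqueous crystal violet for 30 min. After a PBS wash and 70% EtOH solubilization, absorbance was read at 570 nm (ref 405 nm). IC50 derived; Taxol was the positive control.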

The next test relates to MDA-MB-231. The test can be described thus: Cytotoxicity against human MDA-MB-231 cells after 72 hrs by crystal violet staining based microplate reader analysis. The conditions noted are these: MDA-MB-231, 72 h. The essentials:
as §1

In a further test the test system is A549. The test can be described thus: Cytotoxicity against human A549 cells after 72 hrs by crystal violet staining based microplate reader analysis. Particulars: A549, 72 h. The gist of the method: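 At 50–60% confluence (24–48 h after plating), medium was refreshed before a 72 h treatment. Cells were fixed in 1% glutaraldehyde/PBS for 15 min and stained with 0.02% crystal violet for 30 min. After a PBS wash, dye was solubilized in 70% EtOH and read at A570 (ref 405 nm). IC50 reported; Taxol was the positive control.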

Turning to `COc1cc(/C=C/C(O)=C/C(=O)/C=C/c2ccc(O)cc2)ccc1O[C@H]1C=C(C)[C@@H](O)C[C@@H]1[C@@H](C)CC(=O)C=C(C)C` [DEMETHOXYBISABOLOCURCUMIN ETHER], the IC50 turned out to be 13 µM with HepG2, 10.3 µM in the test on MDA-MB-231 and 16.6 µM in the test on A549.

Regarding `COc1cc(/C=C/C(=O)/C=C(O)/C=C/c2ccc(O[C@H]3C[C@H]([C@@H](C)CCC=C(C)C)[C@@H](O)C=C3C)c(OC)c2)ccc1O` [TERPECURCUMIN B], the IC50 was 64.1 µM with HepG2, 74.9 µM with MDA-MB-231 and 61.9 µM with A549.

Regarding `COc1cc(/C=C/C(=O)/C=C(O)/C=C/c2ccc(O[C@H]3C=C(C)[C@@H](O)C[C@@H]3[C@@H](C)CCC=C(C)C)c(OC)c2)ccc1O` [TERPECURCUMIN A], the IC50 in the test on HepG2 was determined as 25 µM; in the test with MDA-MB-231 it was 27.3 µM; in the test on A549 it was 30.6 µM.

As to `COc1cc(/C=C/C(=O)/C=C(O)/C=C/c2ccc(O[C@H]3C=C(C)[C@@H](O)C[C@@H]3[C@@H](C)CC(=O)C=C(C)C)c(OC)c2)ccc1O` [BISABOLOCURCUMIN ETHER], the results for the IC50 in the test on HepG2, in the test with MDA-MB-231 and in the test with A549 were 15.4 µM, 10.6 µM and 16.1 µM, respectively.

Take `CC(C)=CC(=O)C[C@H](C)[C@H]1C[C@H](O)C(C)=C[C@@H]1Oc1ccc(/C=C/C(O)=C/C(=O)/C=C/c2ccc(O)cc2)cc1` [DIDEMETHOXYBISABOLOCURCUMIN ETHER]: the IC50 in the test with HepG2 stood at 22.7 µM; in the test with MDA-MB-231, 30.8 µM; in the test with A549, 27.4 µM.

As for `COc1cc(/C=C/C(=O)CC(=O)/C=C/c2ccc(O)c(OC)c2)ccc1O` [CURCUMIN], the IC50 with HepG2 came to 31.3 µM; in the test with MDA-MB-231, 37.8 µM; in the test with A549, 49.2 µM.

As for `COc1cc(/C=C/C(=O)/C=C(O)/C=C/c2ccc(O[C@]3(C)C=C[C@@H]([C@@H](C)CC(=O)C=C(C)C)C[C@@H]3O)cc2)ccc1O` [TERPECURCUMIN G], the IC50 in the test with HepG2 is 17.1 µM; in the test on MDA-MB-231, 15.9 µM; in the test on A549, 14.5 µM.

`COc1cc(/C=C/C(=O)/C=C(O)/C=C/c2ccc(O[C@H]3C[C@H]([C@@H](C)CCC=C(C)C)C=C[C@@]3(C)O)c(OC)c2)ccc1O` [TERPECURCUMIN C]: the figures for the 50% inhibitory concentration (IC50) in the test on HepG2, in the test on MDA-MB-231 and in the test with A549 were 29.5 µM, 24.6 µM and 35 µM, respectively.

Take `COc1cc(/C=C/C(=O)/C=C(O)/C=C/c2ccc(O[C@]3(C)C=C[C@@H]([C@@H](C)CC(=O)C=C(C)C)C[C@@H]3O)c(OC)c2)ccc1O` [TERPECURCUMIN F]: the IC50 in the test on HepG2 stood at 15.7 µM; in the test with MDA-MB-231, 19.4 µM; in the test on A549, 15.2 µM.

Consider `COc1cc(/C=C/C(=O)/C=C(O)/C=C/c2cc(OC)c(O)c([C@H]3C=C(C)CC[C@@H]3[C@@H](C)CC(=O)C=C(C)C)c2)ccc1O` [TERPECURCUMIN I], for which the IC50 was 50.3 µM with HepG2, 69.5 µM with MDA-MB-231 and 41.1 µM with A549.

Regarding `O=C(/C=C/c1ccc(O)cc1)CC(=O)/C=C/c1ccc(O)cc1` [BISDEMETHOXYCURCUMIN], the IC50 in the test on HepG2 is 62.9 µM; in the test on MDA-MB-231 it was 38.5 µM; in the test on A549, 38.1 µM.

In the case of `CC(=O)O[C@H]1C(=O)[C@@]2(C)[C@H]([C@H](OC(=O)c3ccccc3)[C@]3(O)C[C@H](OC(=O)[C@H](O)[C@@H](NC(=O)c4ccccc4)c4ccccc4)C(C)=C1C3(C)C)[C@]1(OC(C)=O)CO[C@@H]1C[C@@H]2O` [PACLITAXEL], the half-inhibitory concentration (IC50) in the test with HepG2 turned out to be 0.054 µM; in the test with MDA-MB-231, 0.052 µM; with A549, 0.056 µM.

For the molecule `COc1cc(/C=C/C(=O)/C=C(O)/C=C/c2ccc(O[C@H]3C[C@H]([C@@H](C)CC(=O)C=C(C)C)C=C[C@@]3(C)O)c(OC)c2)ccc1O` [TERPECURCUMIN D], the IC50 came out at 18.3 µM in the test on HepG2, 15.9 µM with MDA-MB-231 and 14.3 µM with A549.

For `COc1cc(/C=C/C(=O)/C=C(O)/C=C/c2cc(OC)c(O)c([C@H]3C=C(C)[C@@H](O)C[C@@H]3[C@@H](C)CCC=C(C)C)c2)ccc1O` [TERPECURCUMIN H], the 50% inhibitory concentration (IC50) was 54.6 µM in the test on HepG2, 43.7 µM in the test on MDA-MB-231 and 84.3 µM in the test with A549.

For `COc1cc(/C=C/C(O)=C/C(=O)/C=C/c2ccc(O)cc2)ccc1O` [DEMETHOXYCURCUMIN], the half-maximal inhibitory concentration (IC50) came to 58.1 µM in the test with HepG2, 44.3 µM in the test with MDA-MB-231 and 38.1 µM in the test on A549.

With `COc1cc(/C=C/C(=O)/C=C(O)/C=C/c2ccc(O[C@]3(C)C=C[C@@H]([C@@H](C)CCC=C(C)C)C[C@@H]3O)c(OC)c2)ccc1O` [TERPECURCUMIN E], the IC50 was determined as 35.9 µM in the test with HepG2, 84.1 µM with MDA-MB-231 and 41.4 µM in the test with A549.

(Values after ChEMBL document CHEMBL2203075, “Terpecurcumins A-I from the rhizomes of Curcuma longa: absolute configuration and cytotoxic activity” (J Nat Prod, 2012).)
